Test results taken from PMC9303630 (Journal of Clinical Pharmacology, 2021).
“Also recorded” adds a separate entry of the source. Marks after values point to notes of the source that are not given here.

What was measured:
[1] = cited from earlier work
[2] = not assessed in this study; cited from earlier work
[3] = test system: P‐glycoprotein (P‐gp); details: cited from earlier work
[4] = test system: CYP3A4; details: cited from earlier work
[5] = radiolabeled ipatasertib; ref data on file; cited from earlier work
[6] = Phase 1 open-label single-dose hepatic impairment PK study of ipatasertib; type: in vivo, human; details: for tlast: 100 mg ipatasertib single oral, median (min-max); for AUC0‐∞, Test/Reference geometric mean ratio / Cmax, Test/Reference geometric mean ratio: (90%CI) where printed
Outline: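 Open-label, parallel-group design: subjects with mild, moderate or severe hepatic impairment (Child-Pugh or NCI-ODWG) vs matched normal-function controls. Single oral 100 mg dose with 240 mL water after ≥8 h fast, then fasting ≥4 h. Plasma was sampled predose to day 15 for parent and M1, assayed with stable-labeled internal standards. Log-transformed AUC0‐∞ and Cmax were compared test vs reference with back-transformed geometric mean ratios and 90% CIs.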

[7] = cited from earlier work; remark: listed apart in the source
[8] = once daily; combination setting; patients with solid tumors; cited from earlier work
[9] = Safety and tolerability in the hepatic impairment study; type: in vivo, human
[10] = 100-mg dose of ipatasertib coadministered with itraconazole; cited from earlier work
[11] = Mild vs normal, Child-Pugh, listed as ipatasertib
[12] = Mild vs normal, NCI-ODWG, listed as ipatasertib
[13] = Moderate vs normal, Child-Pugh, listed as ipatasertib
[14] = Moderate vs normal, NCI-ODWG, listed as ipatasertib
[15] = Severe vs normal, Child-Pugh, listed as ipatasertib
[16] = Severe vs normal, NCI-ODWG, listed as ipatasertib
[17] = moderate or severe hepatic impairment, either method of classification

CC1(C)CCC(CN2CCN(c3ccc(C(=O)NS(=O)(=O)c4ccc(NCC5CCOCC5)c([N+](=O)[O-])c4)c(Oc4cnc5[nH]ccc5c4)c3)CC2)=C(c2ccc(Cl)cc2)C1 [venetoclax]
exposure in subjects with normal and mildly impaired hepatic function [1]: comparable exposure

CC(C)NC[C@@H](C(=O)N1CCN(c2ncnc3c2[C@H](C)C[C@H]3O)CC1)c1ccc(Cl)cc1 [Ipatasertib]
overall mean percentage unbound in human plasma [2]: 63.6%
substrate of P‐glycoprotein (P‐gp) [3]: substrate
substrate of CYP3A4 [4]: sensitive substrate
parent drug eliminated in urine [5]: ≈ 8%
total administered dose eliminated in urine [5]: ≈ 19%
tlast ([6]; Child-Pugh, Healthy (N = 13)): 120.0 (72.0‐120.4) h
tlast ([6]; Child-Pugh, Mild (N = 8)): 120.0 (48.0‐168.0) h
tlast ([6]; Child-Pugh, Moderate (N = 8)): 216.0 (146.5‐334.5) ^b h
tlast ([6]; Child-Pugh, Severe (N = 7)): 192.2 (167.7‐336.0) ^c h
tlast ([6]; NCI-ODWG, Healthy (N = 21)): 120.0 (48.0‐240.0) h
tlast ([6]; NCI-ODWG, Mild (N = 5)): 144.1 (96.0‐168.0)^c h
tlast ([6]; NCI-ODWG, Moderate (N = 5)): 240.8 (168.0‐334.5)^c h
tlast ([6]; NCI-ODWG, Severe (N = 5)): 216.4 (167.7‐336.0) h
systemic exposure compared to normal hepatic function ([6]; Child-Pugh mild hepatic impairment): comparable; also recorded: no appreciable difference
apparent plasma clearance lower than normal hepatic function ([6]; Child-Pugh moderate): ≈ 2.5 fold
apparent volume of distribution lower than normal hepatic function ([6]; Child-Pugh moderate): ~1.6 fold
mean elimination t1/2 longer than normal hepatic function ([6]; Child-Pugh moderate): ≈ 1.7 fold
increase in systemic exposure (AUC0‐∞) compared to normal hepatic function ([6]; Child-Pugh moderate hepatic impairment): ≈ 2 fold
apparent plasma clearance lower than normal hepatic function ([6]; Child-Pugh severe): ≈ 2.9 fold
apparent volume of distribution lower than normal hepatic function ([6]; Child-Pugh severe): ~2.1 fold
mean elimination t1/2 longer than normal hepatic function ([6]; Child-Pugh severe): ~1.5 fold
increase in systemic exposure (AUC0‐∞) compared to normal hepatic function ([6]; Child-Pugh severe hepatic impairment): ~3 fold
AUC0‐∞, Test/Reference geometric mean ratio ([6]; Mild vs normal, Child-Pugh): 89.5%
Cmax, Test/Reference geometric mean ratio ([6]; Mild vs normal, Child-Pugh): 98.6%
AUC0‐∞, Test/Reference geometric mean ratio [6, 11]: 89.5 (65.1‐123.2) %
Cmax, Test/Reference geometric mean ratio [6, 11]: 98.6 (52.8‐184.0) %
AUC0‐∞, Test/Reference geometric mean ratio ([6]; Mild vs normal, NCI-ODWG): 153.6%
Cmax, Test/Reference geometric mean ratio ([6]; Mild vs normal, NCI-ODWG): 101.1%
AUC0‐∞, Test/Reference geometric mean ratio [6, 12]: 153.6 (87.7‐269.2) %
Cmax, Test/Reference geometric mean ratio [6, 12]: 101.1 (35.9‐284.8) %
AUC0‐∞, Test/Reference geometric mean ratio ([6]; Moderate vs normal, Child-Pugh): 261.5%
Cmax, Test/Reference geometric mean ratio ([6]; Moderate vs normal, Child-Pugh): 184.1%
AUC0‐∞, Test/Reference geometric mean ratio [6, 13]: 261.5 (191.2‐357.5) %
Cmax, Test/Reference geometric mean ratio [6, 13]: 184.1 (112.2‐302.0) %
AUC0‐∞, Test/Reference geometric mean ratio ([6]; Moderate vs normal, NCI-ODWG): 339.1%
Cmax, Test/Reference geometric mean ratio ([6]; Moderate vs normal, NCI-ODWG): 198.1%
AUC0‐∞, Test/Reference geometric mean ratio [6, 14]: 339.1 (241.7‐475.6) %
Cmax, Test/Reference geometric mean ratio [6, 14]: 198.1 (109.5‐358.4) %
AUC0‐∞ higher than normal hepatic function ([6]; NCI-ODWG mild): ≈ 1.5 fold
Cmax compared to normal hepatic function ([6]; NCI-ODWG mild): similar
AUC0‐∞, Test/Reference geometric mean ratio ([6]; Severe vs normal, Child-Pugh): 298.1%
Cmax, Test/Reference geometric mean ratio ([6]; Severe vs normal, Child-Pugh): 163.8%
AUC0‐∞, Test/Reference geometric mean ratio [6, 15]: 298.1 (228.4‐389.0) %
Cmax, Test/Reference geometric mean ratio [6, 15]: 163.8 (86.4‐310.3) %
AUC0‐∞, Test/Reference geometric mean ratio ([6]; Severe vs normal, NCI-ODWG): 267.0%
Cmax, Test/Reference geometric mean ratio ([6]; Severe vs normal, NCI-ODWG): 155.2%
AUC0‐∞, Test/Reference geometric mean ratio [6, 16]: 267.0 (195.6‐364.3) %
Cmax, Test/Reference geometric mean ratio [6, 16]: 155.2 (70.7‐340.9) %
Tmax ([6]; human, plasma, po, 100 mg, median tmax, across all the groups, single oral 100-mg dose, Child-Pugh): 30 to 60 min
AUC0‐∞ increase compared to normal hepatic function [6, 17]: ~3 fold
Cmax increase compared to normal hepatic function [6, 17]: ≈ 2 fold
median half‐life (t1/2) ([7]; 400-mg dose in patients): ≈ 45 hours
dose proportionality ([7]; single dose, doses of 100 to 800 mg, dose escalation study): close to dose proportionality
maximum tolerated dose [8]: 400 mg
total AEs reported ([9]; all 36 subjects): 12 AEs
discontinuation due to AEs ([9]; in vivo): no subjects were discontinued
AEs reported ([9]; mild hepatic impairment): 3 AEs
subjects with AEs ([9]; mild hepatic impairment): 2 subjects
AEs reported ([9]; moderate hepatic impairment): 3 AEs
subjects with AEs ([9]; moderate hepatic impairment): 3 subjects
AEs reported ([9]; normal hepatic function): 1 AE
subjects with AEs ([9]; normal hepatic function): 1 subject
AE of orthostatic hypotension assessed as severe (grade 3) ([9]; one subject with moderate hepatic impairment): 1 AE
AEs reported ([9]; severe hepatic impairment): 5 AEs
subjects with AEs ([9]; severe hepatic impairment): 3 subjects
overall safety and tolerability ([9]; single oral dose of 100 mg, normal hepatic function and hepatic impairment): generally safe and well tolerated
increase of ipatasertib exposures with itraconazole [10]: ≈ 5 fold

O=C(c1ccc(F)c(F)c1Nc1ccc(I)cc1F)N1CC(O)([C@@H]2CCCCN2)C1 [cobimetinib]
exposure in subjects with normal and mildly impaired hepatic function [1]: comparable exposure

CCN(CC)CCNC(=O)c1c(C)[nH]c(/C=C2\C(=O)Nc3ccc(F)cc32)c1C [sunitinib]
exposure in subjects with normal and mildly impaired hepatic function [1]: comparable exposure

COc1cc2ncnc(Nc3ccc(F)c(Cl)c3)c2cc1NC(=O)/C=C/CN1CCCCC1 [dacomitinib]
exposure in subjects with normal and mildly impaired hepatic function [1]: comparable exposure
